Each block holds one compound with its values, some of them ahead of it.
Columns and labels:
Mus musculus = assay: Antinociceptive activity in ddY mouse at 100 mg/kg, po by formalin test; assay type: functional
Cytochrome P450 2D6 = Cytochrome P450 2D6 (Homo sapiens, UniProt P10635); assay: Inhibition of CYP2D6 (unknown origin) by fluorescence-based assay
[1] = Inhibition of N-type calcium channel in human IMR-32 cells by FLIPR calcium imaging assay; assay type: cell-based
How it was run: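 FLIPR calcium imaging in IMR-32 human neuroblastoma cells with nitrendipine present to block endogenous L-type channels; IC50 determined in duplicate in one experiment, advanced compounds tested in several repeat assays.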

CYP3A4 [2] = biological target: T1, CYP3A4 (Homo sapiens, UniProt P08684); assay: Reversible inhibition of CYP3A4 in human liver microsomes assessed as residual enzyme activity using midazolam as substrate by fluorescence-based assay; conditions: probe midazolam
CYP3A4 [3] = biological target: T1, CYP3A4; assay: Time-dependent inhibition of CYP3A4 in human liver microsomes assessed as residual enzyme activity using midazolam as substrate preincubated for 30 mins by fluorescence-based assay; conditions: probe midazolam
Rattus norvegicus = assay: Analgesic activity in po dosed Sprague-Dawley rat L5/L6 SNL model assessed as reduction of mechanical allodynia; assay type: functional
How it was run: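 Male Sprague-Dawley rats, L5/L6 spinal nerve ligation model; drug suspended/diluted in 0.5% methylcellulose, given orally at 0.3–10 mg/kg (dose as free form).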

Cytochrome P450 2C19 = Cytochrome P450 2C19 (Homo sapiens, UniProt P33261); assay: Inhibition of CYP2C19 (unknown origin) by fluorescence-based assay; assay type: ADME
How it was run: (§1)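 Fluorescence-based assay with fluorogenic substrate, as for CYP1A2 and 2D6; IC50 determined.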

[4] = biological target: Voltage-gated L-type calcium channel (Homo sapiens, UniProt Q13936+Q13698+Q01668+O60840); assay: Inhibition of L-type calcium channel in human IMR-32 cells by FLIPR calcium imaging assay; assay type: cell-based
[5] = Clearance in human liver microsomes; assay type: ADME; conditions: read-out: CLH
Cytochrome P450 2C9 = Cytochrome P450 2C9 (Homo sapiens, UniProt P11712); assay: Inhibition of CYP2C9 (unknown origin) by fluorescence-based assay; assay type: ADME; how it was run: as §1
Sequence of Cytochrome P450 2C9 (P11712 whole entry): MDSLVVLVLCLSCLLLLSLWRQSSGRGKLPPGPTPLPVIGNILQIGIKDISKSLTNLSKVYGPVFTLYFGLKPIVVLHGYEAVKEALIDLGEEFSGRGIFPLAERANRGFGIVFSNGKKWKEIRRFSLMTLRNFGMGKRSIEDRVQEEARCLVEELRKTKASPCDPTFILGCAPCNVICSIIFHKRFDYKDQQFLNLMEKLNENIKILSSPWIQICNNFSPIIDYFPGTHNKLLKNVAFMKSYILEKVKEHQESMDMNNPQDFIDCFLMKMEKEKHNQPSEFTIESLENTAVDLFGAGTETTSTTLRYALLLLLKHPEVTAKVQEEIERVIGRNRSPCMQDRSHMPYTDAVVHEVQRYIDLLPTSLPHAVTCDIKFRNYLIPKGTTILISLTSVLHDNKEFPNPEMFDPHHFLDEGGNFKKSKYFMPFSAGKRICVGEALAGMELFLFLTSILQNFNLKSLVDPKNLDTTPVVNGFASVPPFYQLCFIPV

Sequence of Cytochrome P450 2D6 (P10635 whole entry): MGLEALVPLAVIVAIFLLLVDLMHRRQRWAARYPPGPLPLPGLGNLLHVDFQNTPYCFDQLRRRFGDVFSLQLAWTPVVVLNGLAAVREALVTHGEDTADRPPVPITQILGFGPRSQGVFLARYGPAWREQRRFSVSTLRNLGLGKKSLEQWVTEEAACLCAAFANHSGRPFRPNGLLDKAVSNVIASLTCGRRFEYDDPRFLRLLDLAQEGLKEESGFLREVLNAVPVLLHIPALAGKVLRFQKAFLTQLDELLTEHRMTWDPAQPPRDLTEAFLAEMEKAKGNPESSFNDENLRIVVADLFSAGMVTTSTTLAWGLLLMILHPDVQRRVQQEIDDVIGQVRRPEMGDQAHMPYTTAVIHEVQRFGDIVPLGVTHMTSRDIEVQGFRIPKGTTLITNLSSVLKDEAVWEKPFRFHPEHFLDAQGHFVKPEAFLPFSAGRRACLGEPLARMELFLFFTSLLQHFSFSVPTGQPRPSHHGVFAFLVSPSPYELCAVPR
T1 sequence (P08684 whole entry): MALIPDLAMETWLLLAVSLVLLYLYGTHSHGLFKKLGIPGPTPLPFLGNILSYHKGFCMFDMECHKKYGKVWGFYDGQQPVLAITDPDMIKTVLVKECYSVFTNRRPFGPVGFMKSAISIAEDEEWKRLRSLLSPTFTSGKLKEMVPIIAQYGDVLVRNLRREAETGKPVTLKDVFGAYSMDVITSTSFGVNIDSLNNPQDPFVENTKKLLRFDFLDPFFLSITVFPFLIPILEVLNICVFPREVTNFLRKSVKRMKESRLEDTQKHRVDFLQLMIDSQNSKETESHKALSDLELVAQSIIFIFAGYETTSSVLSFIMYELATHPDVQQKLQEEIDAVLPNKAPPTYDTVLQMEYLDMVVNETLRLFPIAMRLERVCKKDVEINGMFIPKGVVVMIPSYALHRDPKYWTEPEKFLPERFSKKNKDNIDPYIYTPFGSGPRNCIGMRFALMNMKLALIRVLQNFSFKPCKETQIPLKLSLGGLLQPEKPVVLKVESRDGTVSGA
Sequence of Cytochrome P450 2C19 (P33261 whole entry): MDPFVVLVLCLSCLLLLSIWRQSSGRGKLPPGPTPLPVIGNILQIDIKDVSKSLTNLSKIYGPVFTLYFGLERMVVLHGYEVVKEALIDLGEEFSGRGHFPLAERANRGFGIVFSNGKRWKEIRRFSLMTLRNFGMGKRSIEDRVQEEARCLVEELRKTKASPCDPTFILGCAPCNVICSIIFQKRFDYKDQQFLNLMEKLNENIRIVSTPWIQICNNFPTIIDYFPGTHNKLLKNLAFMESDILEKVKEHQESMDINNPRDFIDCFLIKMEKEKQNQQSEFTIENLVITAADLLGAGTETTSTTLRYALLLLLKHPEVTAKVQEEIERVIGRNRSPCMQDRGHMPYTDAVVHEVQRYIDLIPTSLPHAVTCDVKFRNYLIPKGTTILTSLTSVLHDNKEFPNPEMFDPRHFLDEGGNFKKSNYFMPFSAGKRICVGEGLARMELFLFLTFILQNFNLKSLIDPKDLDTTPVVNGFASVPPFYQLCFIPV

SMILES: O=C(CNCC1(O)CCCCC1)N1CCc2ccccc2C1C1CCCCC1 (stereo unspecified)
inhibition in vivo at 100 mg/kg (Mus musculus): 62%

SMILES: O=C(CNCC1(O)CCCCC1)N1CCc2ccccc2[C@@H]1c1ccccc1
IC50 (Cytochrome P450 2D6): < 390 nM
IC50 [1]: 1000 nM

SMILES: CC(C)(O)CNCC(=O)N1CCc2ccccc2C1C1CCCCC1 (stereo unspecified)
inhibition in vivo at 100 mg/kg (Mus musculus): 7.7%
IC50 [1]: 1700 nM

SMILES: CC[C@@H](O)CNCC(=O)N1CCc2ccccc2C1C1CCCCC1 (stereo partly specified)
activity (CYP3A4 [2]): 87%
inhibition in vivo at 100 mg/kg (Mus musculus): 19%
IC50 (Cytochrome P450 2D6): 1000 nM
IC50 [1]: 1500 nM
activity at 30 min (CYP3A4 [3]): 88%

SMILES: CC[C@H](O)CNCC(=O)N1CCc2ccccc2C1C1CCCCC1 (stereo partly specified)
activity (CYP3A4 [2]): 81%
inhibition in vivo at 100 mg/kg (Mus musculus): 27%
IC50 (Cytochrome P450 2D6): < 300 nM
IC50 [1]: 1900 nM
activity at 30 min (CYP3A4 [3]): 83%

SMILES: CC(C)(C)[C@@H](CO)NCC(=O)N1CCc2ccccc2C1C1CCCCC1 (stereo partly specified)
activity (CYP3A4 [2]): 65%
inhibition in vivo at 100 mg/kg (Mus musculus): 40%
IC50 (Cytochrome P450 2D6): 68 nM
IC50 [1]: 1400 nM
activity at 30 min (CYP3A4 [3]): 33%

SMILES: CC(C)C[C@@H](CO)NCC(=O)N1CCc2ccccc2C1C1CCCCC1 (stereo partly specified)
activity (CYP3A4 [2]): 69%
inhibition in vivo at 100 mg/kg (Mus musculus): 32%
IC50 (Cytochrome P450 2D6): 44 nM
IC50 [1]: 1100 nM
activity at 30 min (CYP3A4 [3]): 46%

SMILES: COc1cccc2c1CCN(C(=O)CNC[C@@H](C)O)C2C1CCCCC1 (stereo partly specified)
activity (CYP3A4 [2]): 107%
IC50 (Cytochrome P450 2D6): < 780 nM
IC50 [1]: 2000 nM
activity at 30 min (CYP3A4 [3]): 63%

SMILES: COc1cccc2c1C(C1CCCCC1)N(C(=O)CNC[C@@H](C)O)CC2 (stereo partly specified)
activity (CYP3A4 [2]): 85%
IC50 (Cytochrome P450 2D6): 30200 nM
IC50 [1]: 1400 nM
activity at 30 min (CYP3A4 [3]): 58%

SMILES: C[C@@H](O)CNCC(=O)N1CCc2ccccc2[C@@H]1c1ccccc1
activity (CYP3A4 [2]): 98%
IC50 (Cytochrome P450 2D6): 2200 nM
IC50 [1]: 2400 nM
activity at 30 min (CYP3A4 [3]): 94%

SMILES: C[C@@H](O)CNCC(=O)N1CCc2cccc(F)c2C1c1ccccc1 (stereo partly specified)
activity (CYP3A4 [2]): 103%
IC50 (Cytochrome P450 2D6): 1300 nM
IC50 [1]: 1000 nM
activity at 30 min (CYP3A4 [3]): 95%

SMILES: Cc1cccc2c1C(c1ccccc1)N(C(=O)CNC[C@@H](C)O)CC2 (stereo partly specified)
activity (CYP3A4 [2]): 100%
IC50 (Cytochrome P450 2D6): 5600 nM
IC50 [1]: 1300 nM
activity at 30 min (CYP3A4 [3]): 89%

SMILES: COc1cccc2c1[C@H](c1ccccc1)N(C(=O)CNC[C@@H](C)O)CC2
activity (CYP3A4 [2]): 94%
inhibition in vivo at 100 mg/kg (Mus musculus): 77%
ED50 (Rattus norvegicus): 2.8 mg/kg
IC50 (Cytochrome P450 2C19): > 50 µM
IC50 [4]: > 10 µM
CLint scaled [5]: 45.9 mL/min/kg
IC50 [1]: 1400 nM
IC50 (Cytochrome P450 2C9): > 50 µM
activity at 30 min (CYP3A4 [3]): 90%

SMILES: COc1cccc2c1[C@@H](c1ccccc1)N(C(=O)CNC[C@@H](C)O)CC2
activity (CYP3A4 [2]): 110%
IC50 [1]: 3300 nM
activity at 30 min (CYP3A4 [3]): 91%

Now from value to compound, other results behind:

activity (CYP3A4 [2]): 92%
IC50 (Cytochrome P450 2D6): 1100 nM
IC50 [1]: 2000 nM
activity at 30 min (CYP3A4 [3]): 95%
SMILES: C[C@@H](O)CNCC(=O)N1CCc2ccccc2C1C1CCCCC1 (stereo partly specified)
inhibition in vivo at 100 mg/kg (Mus musculus): 39%

activity (CYP3A4 [2]): 96%
IC50 (Cytochrome P450 2D6): 1600 nM
IC50 [1]: 1500 nM
activity at 30 min (CYP3A4 [3]): 91%
SMILES: C[C@H](O)CNCC(=O)N1CCc2ccccc2C1C1CCCCC1 (stereo partly specified)
inhibition in vivo at 100 mg/kg (Mus musculus): 0%

activity (CYP3A4 [2]): 105%
IC50 (Cytochrome P450 2D6): 1400 nM
IC50 [1]: 1700 nM
activity at 30 min (CYP3A4 [3]): 87%
SMILES: C[C@@H](O)CNCC(=O)N1CCc2ccccc2[C@@H]1C1CCCCC1
inhibition in vivo at 100 mg/kg (Mus musculus): 55%

activity (CYP3A4 [2]): 95%
IC50 (Cytochrome P450 2D6): < 390 nM
IC50 [1]: 1200 nM
activity at 30 min (CYP3A4 [3]): 49%
SMILES: C[C@@H](O)CNCC(=O)N1CCc2c(F)cccc2C1C1CCCCC1 (stereo partly specified)

activity (CYP3A4 [2]): 92%
IC50 (Cytochrome P450 2D6): 1600 nM
IC50 [1]: 1600 nM
activity at 30 min (CYP3A4 [3]): 91%
SMILES: C[C@@H](O)CNCC(=O)N1CCc2cc(F)ccc2C1C1CCCCC1 (stereo partly specified)

IC50 [1]: 2400 nM
SMILES: Cc1ccc2c(c1)CCN(C(=O)CNC[C@@H](C)O)C2C1CCCCC1 (stereo partly specified)

activity (CYP3A4 [2]): 93%
IC50 (Cytochrome P450 2D6): < 780 nM
IC50 [1]: 1900 nM
activity at 30 min (CYP3A4 [3]): 97%
SMILES: COc1ccc2c(c1)CCN(C(=O)CNC[C@@H](C)O)C2C1CCCCC1 (stereo partly specified)

IC50 [1]: 3100 nM
SMILES: C[C@@H](O)CNCC(=O)N1CCc2cc(C#N)ccc2C1C1CCCCC1 (stereo partly specified)

IC50 [1]: > 10000 nM
SMILES: C[C@@H](O)CNCC(=O)N1CCc2cc(C(N)=O)ccc2C1C1CCCCC1 (stereo partly specified)

activity (CYP3A4 [2]): 109%
IC50 (Cytochrome P450 2D6): 1300 nM
IC50 [1]: 2300 nM
activity at 30 min (CYP3A4 [3]): 80%
SMILES: C[C@@H](O)CNCC(=O)N1CCc2ccc(F)cc2C1C1CCCCC1 (stereo partly specified)

IC50 [1]: 1700 nM
SMILES: Cc1ccc2c(c1)C(C1CCCCC1)N(C(=O)CNC[C@@H](C)O)CC2 (stereo partly specified)

activity (CYP3A4 [2]): 85%
IC50 (Cytochrome P450 2D6): 1300 nM
IC50 [1]: 890 nM
activity at 30 min (CYP3A4 [3]): 65%
SMILES: CCc1ccc2c(c1)C(C1CCCCC1)N(C(=O)CNC[C@@H](C)O)CC2 (stereo partly specified)

activity (CYP3A4 [2]): 88%
IC50 (Cytochrome P450 2D6): 1900 nM
IC50 [1]: 1300 nM
activity at 30 min (CYP3A4 [3]): 43%
SMILES: CC(C)c1ccc2c(c1)C(C1CCCCC1)N(C(=O)CNC[C@@H](C)O)CC2 (stereo partly specified)

activity (CYP3A4 [2]): 97%
IC50 (Cytochrome P450 2D6): 3700 nM
IC50 [1]: 1600 nM
activity at 30 min (CYP3A4 [3]): 83%
SMILES: COc1ccc2c(c1)C(C1CCCCC1)N(C(=O)CNC[C@@H](C)O)CC2 (stereo partly specified)

IC50 [1]: 2600 nM
SMILES: C[C@@H](O)CNCC(=O)N1CCc2ccc(C#N)cc2C1C1CCCCC1 (stereo partly specified)

IC50 [1]: 2500 nM
SMILES: C[C@@H](O)CNCC(=O)N1CCc2cccc(F)c2C1C1CCCCC1 (stereo partly specified)
